An excerpt weighted towards active compounds, which were near 2% of everything screened.
TCR-CD3 inh – inhibitors of human TCR-CD3 interaction, primary screen, biochemical, fluorescence, TAMRA-labeled TCR probe; inhibition, % at 9.4 µM; T-cell receptor (TCR); 360,000 tested, 0.37% active; AID 651800, 2012;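 also: recombinant mutant TCR 2C K166C tagged with TAMRA read by polarization; 0% = receptor in buffer alone and 100% = receptor with positive control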
mABHD4 FP – ABHD4 inhibitors, primary screen, biochemical, fluorescence polarization, mouse | (Lyso)-N-acylphosphatidylethanolamine lipase (Mus musculus), Q8VD66 | inhibition, % at 8.92 µM | 370,000 tested, 0.54% active | purified mABHD4, FP-Rh probe fluorescence polarization;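 active = inhibition exceeding the mean over every tested compound plus 3 SD, cut at about 30% in these data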;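 also: 0% = plate median of compound wells and 100% = S159A mutant with DMSO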
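Test system: mABHD4 protein; Read-out basis: % inhibition; Incubation: 45 min + 60 min at 25 °C; Repeats: single replicate; Technique: fluorescence polarization with parallel and perpendicular emission, 525/598 nm; Compound: 8.92 µM, single dose; Benchmarks: full inhibition S159A mutant plus DMSO, zero as sample-well median.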
TDP2 absorb – human TDP2 enzyme inhibitors, primary screen, biochemical, epi absorbance, recombinant enzyme; Tyrosyl-DNA phosphodiesterase 2 (Homo sapiens), O95551; T5PNP hydrolysis, p-nitrophenol absorbance 415 nm; inhibition, % at 12.8 µM; 370,000 tested, 0.34% active;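 active = inhibition above the mean of all tested compounds plus 3 SD, set per campaign, cut at about 25% in these data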;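 also: 0% = DMSO with enzyme and 100% = buffer with substrate but no TDP2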
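test system = human TDP2 enzyme | input = TDP2 enzyme at 120 nM final | medium = 50 mM Tris-HCl pH 7.5 with Mg2+, KCl, DTT, BSA | also added = T5PNP substrate, 5 mM | times = 2 h at 37 °C | technique = epi absorbance | benchmarks = high control without enzyme, low control DMSO plus TDP2 | replication = each compound tested once, singlicate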
PAD4 inh – human PAD4 inhibitors, primary screen, biochemical, fluorescence polarization, 1536-well format; Protein-arginine deiminase type-4 (Homo sapiens), Q9UM07; recombinant PAD4, RCA probe fluorescence polarization; inhibition, % at 6.36 µM; 330,000 tested, 0.41% active;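 active = percent inhibition above a cutoff equal to the mean of all tested compounds plus 3 SD, cut at about 15% in these data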;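 also: 0% = PAD4 with RCA probe and DMSO and 100% = probe without PAD4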
Target sequence (Q9UM07 whole entry, looked up): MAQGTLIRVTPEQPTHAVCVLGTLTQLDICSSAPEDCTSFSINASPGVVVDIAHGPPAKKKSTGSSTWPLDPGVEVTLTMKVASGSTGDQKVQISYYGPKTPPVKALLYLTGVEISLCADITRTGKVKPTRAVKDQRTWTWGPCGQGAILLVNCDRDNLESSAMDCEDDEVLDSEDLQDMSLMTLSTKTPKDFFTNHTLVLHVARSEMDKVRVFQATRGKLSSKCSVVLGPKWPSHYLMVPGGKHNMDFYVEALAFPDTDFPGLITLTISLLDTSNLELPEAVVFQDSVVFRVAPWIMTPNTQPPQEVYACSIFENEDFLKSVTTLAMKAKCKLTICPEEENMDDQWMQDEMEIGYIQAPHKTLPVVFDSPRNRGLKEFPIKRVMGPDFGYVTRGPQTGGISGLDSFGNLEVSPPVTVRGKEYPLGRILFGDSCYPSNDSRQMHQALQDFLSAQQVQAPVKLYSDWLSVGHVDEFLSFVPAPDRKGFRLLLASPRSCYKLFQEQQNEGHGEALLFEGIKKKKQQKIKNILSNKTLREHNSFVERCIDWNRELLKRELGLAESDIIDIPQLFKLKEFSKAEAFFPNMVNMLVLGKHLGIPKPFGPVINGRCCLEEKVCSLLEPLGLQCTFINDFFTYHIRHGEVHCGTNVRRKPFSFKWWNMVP
SIAE inh – human SIAE inhibitors, primary screen, biochemical, fluorescence polarization, FP-Rh probe, 1536-well HTS | Sialate O-acetylesterase (Homo sapiens), Q9HAT2 | SIAE FP-Rh probe binding | inhibition, % at 9.66 µM | 370,000 tested, 0.69% active;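 active = inhibition above a cutoff: mean of compounds within the control limits plus 3 SD of those, cut at about 17% in these data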;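 also: 0% = plate median of compound wells and 100% = probe without SIAE protein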
HTRA1 inhibitor – HTRA1 serine protease inhibitors, primary screen, biochemical, fluorescence polarization, HTS; recombinant HTRA1, FP-rhodamine activity-based probe; inhibition, % at 5.96 µM; 340,000 tested, 0.5% active; in the data active = inhibition above about 36%;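 also: 0% = enzyme with DMSO and 100% = wells lacking enzyme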
HTRA1 inh conf – HTRA1 protease inhibitors, retest, confirmation, biochemical, fluorescence polarization | shares compounds with HTRA1 inhibitor | recombinant HTRA1, FP-rhodamine activity-based probe | inhibition, % at 5.96 µM | 1,600 tested, 66% active | AID 540248, 2011;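 active = mean inhibition over three repeats above a set limit taken from the earlier primary screen, cut at about 37% in these data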;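 also: 0% = HTRA1 with DMSO and 100% = wells lacking HTRA1; inhibitors block probe binding so polarization drops and inhibition rises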
BSA TAMRA ctr – compounds interfering with TAMRA-BSA probe, counter-screen for TCR-CD3 interaction inhibitor project, biochemical, fluorescence, TAMRA-labeled BSA; TAMRA-labeled BSA probe fluorescence counterscreen; inhibition, % at 9.4 µM; 1,200 tested, 10% active; shares compounds with TCR-CD3 inh; in the data active = inhibition above about 23%;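 also: 0% = buffer low control and 100% = reference high control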
TCR-CD3 inh conf – TCR-CD3 interaction inhibitors, retest, confirmation, biochemical, fluorescence, TAMRA-labeled TCR probe | 1,200 tested, 48% active | TAMRA-labeled TCR probe fluorescence binding assay | inhibition, % at 9.4 µM | shares compounds with TCR-CD3 inh
mABHD4 conf – ABHD4 inhibitors, retest, confirmation, biochemical, fluorescence polarization, mouse | shares compounds with mABHD4 FP | purified mABHD4, FP-Rh probe fluorescence polarization | inhibition, % at 8.92 µM | 1,800 tested, 55% active | AID 720658, 2013;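 active = mean inhibition across replicates above the hit cutoff set in the primary screen, cut at about 30% in these data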;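 also: 0% = wild-type ABHD4 with DMSO and 100% = catalytically dead S159A mutant with DMSO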
TDP2 confirm – human TDP2 enzyme inhibitors, retest, confirmation, biochemical, epi absorbance, recombinant enzyme; shares compounds with TDP2 absorb; absorbance read-out; inhibition, % at 12.8 µM; 1,100 tested, 22% active; in the data active = inhibition above about 25%;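 also: 0% = vehicle with enzyme and 100% = no enzyme buffer only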
An asterisk follows results filed as active; nt = no result given. Rule as the data show it, unless noted: active = inhibition above about 19%; inactive = the rest.

SMILES	TCR-CD3 inh	mABHD4 FP	TDP2 absorb	PAD4 inh	SIAE inh	HTRA1 inhibitor	HTRA1 inh conf	mABHD4 conf	TDP2 confirm	others
COc1ccc(C(=O)NNC(=O)c2ccc3ccccc3c2)cc1	5	-3	7	nt	-4	0	nt	nt	nt
Oc1ccc(Br)cc1CNc1cccc2cccnc12	-5	21	30*	-8	13	45*	8	nt	15
O=C(Nc1ccc(O)cc1C(=O)O)c1ccc2c(c1)C(=O)N(Cc1ccco1)C2=O	-6	14	-9	0	-42	4	nt	nt	nt
Nc1c(Cl)ncnc1N/N=C/c1ccc2ccccc2n1	4	27	-2	7	5	79*	72*	nt	nt
O=c1cc(-c2ccccc2)[nH]n2cnnc12	9	-2	-3	-3	5	8	nt	nt	nt
Cc1ccc(CN(C)C(=O)C2CCC(=O)N(C3CCCCCC3)C2)cc1 (centres undefined)	9	4	-6	2	1	1	nt	nt	nt
CCC1=NN(C(=O)c2ccccc2O)C(O)(c2ccccc2)C1 (centres undefined)	40*	13	-10	4	16	54*	65*	nt	nt	BSA TAMRA ctr=-8;TCR-CD3 inh conf=30*
CCc1ccc(OC(=O)Nc2ccccc2)cc1	11	-1	-3	nt	-2	-3	nt	nt	nt
COc1c(N2CCN[C@H](C)C2)c(F)cc2c(=O)c(C(=O)O)cn(C3CC3)c12	nt	nt	nt	-3	nt	nt	nt	nt	nt
O=[N+]([O-])c1ccc(N=Nc2c(Cl)cc(O)cc2Cl)cc1	0	77*	-14	16*	26*	67*	73*	85*	nt
CCOc1cccc(CNc2ccc(O)cc2)c1OCc1ccc(Cl)cc1Cl	27*	66*	-3	-3	32*	60*	29	nt	nt	BSA TAMRA ctr=3;TCR-CD3 inh conf=0
C[C@H]1[C@@H](OC(=O)Nc2ccc(C#N)cc2)CC[C@@]23CCCN2C(=O)CCC[C@@H]13	nt	-3	-2	nt	-2	nt	nt	nt	nt
O=C(Nc1ccccc1)N1CCCC1c1cccs1 (centres undefined)	2	-7	-1	-1	3	5	nt	nt	nt
CCC(O)CC(C(=O)NNc1ccccc1)C(=O)NNc1ccccc1 (centres undefined)	-2	3	-11	-3	9	3	nt	nt	nt
CCOC(=O)C1CCN(C2=C(NS(=O)(=O)c3ccc(Br)cc3)C(=O)c3ccccc3C2=O)CC1	-9	45*	30*	-5	19*	47*	65*	63*	11
CCOc1ccc(OCCC(=O)OC(C)C(=O)Nc2ccc(C(C)=O)cc2)cc1 (centres undefined)	3	-4	-13	4	-1	-1	nt	nt	nt
COc1c(O)c(O)c2oc(-c3ccccc3)cc(=O)c2c1OC	-2	8	-5	-11	1	46*	60*	nt	nt
COc1ccc(C(=O)Nc2ccc(NC(=O)c3ccco3)cc2)cc1	-5	6	3	-5	-32	-3	nt	nt	nt
CCN(CC)c1ccc2c(C)c(Cl)c(=O)oc2c1	3	0	-5	-2	7	-5	nt	nt	nt
COc1cc(NCCCC(C)N)c2ncccc2c1 (centres undefined)	62*	47*	64*	nt	44*	62*	12	27	27*	BSA TAMRA ctr=22;TCR-CD3 inh conf=14
CN1CCN(C2=C(Cl)C(=O)c3ccccc3C2=O)CC1	15	37*	69*	nt	13	50*	48*	32*	80*
C=C1c2cccc(O)c2C(O)=C2C(=O)[C@]3(O)C(O)=C(C(N)=O)C(=O)[C@@H](N(C)C)[C@@H]3[C@@H](O)[C@H]12	52*	79*	22	-10	69*	53*	30	26	nt	BSA TAMRA ctr=-8;TCR-CD3 inh conf=4
COCCNC(=O)C(=O)Nc1cc2c3c(c1)C(C)C(=O)N3CCC2 (centres undefined)	-5	-6	-6	1	-2	1	nt	nt	nt
O=C1c2cccc(Cl)c2C(=O)c2c1cccc2N1CCCC1	-7	66*	26*	-10	8	65*	65*	85*	5
CNC[C@@H]1OCc2ccccc2-c2ccccc2C(=O)N([C@@H](C)CO)C[C@@H]1C	-2	1	6	nt	12	-1	nt	nt	nt
SMILES	TCR-CD3 inh	mABHD4 FP	TDP2 absorb	PAD4 inh	SIAE inh	HTRA1 inhibitor	HTRA1 inh conf	mABHD4 conf	TDP2 confirm	others
Nn1cnnc1N/N=C/c1cc(Br)cc(Br)c1O	5	13	54*	4	-1	53*	51*	nt	-5
COc1cc(C2c3c([nH]c(=O)[nH]c3=O)Nc3ccc4ccccc4c32)cc(OC)c1OC (centres undefined)	1	1	-5	0	13	7	nt	nt	nt
CCN(CC)c1ccc(/C=C2\C(=O)N(c3nnc(C)c(=O)[nH]3)N=C2C)cc1	16	5	26*	2	-13	62*	79*	nt	4
O=C(O)c1cc(O)c2c(c1)[C@H]([C@H]1c3cc(C(=O)O)cc(O)c3C(=O)c3c(O[C@@H]4O[C@H](CO)[C@@H](O)[C@H](O)[C@H]4O)cccc31)c1cccc(OC3O[C@H](CO)[C@@H](O)[C@H](O)[C@H]3O)c1C2=O (some centres undefined)	137*	60*	46*	-51	74*	40*	19	5	51*	BSA TAMRA ctr=-14;TCR-CD3 inh conf=135*
FC(F)(F)c1ccc2c(c1)C1C=CCC1C(c1ccncc1)N2 (centres undefined)	-19	39*	6	nt	10	52*	59*	13	nt
CCCCCCCCCCOC(=O)Cn1c(COc2cccc(C)c2)[n+](C)c2ccccc21	2	32*	-14	1	2	38*	33	38*	nt
